Test results published in ChEMBL document CHEMBL1122629, “Potent and selective antagonists of the antidiuretic responses to arginine-vasopressin based on modifications of [1-(beta-mercapto-beta,beta-pentamethylenepropionic acid),2-D-isoleucine,4- valine]arginine-vasopressin at position 4” (J Med Chem, 1984).
*1 amine or outer side, *2 acyl side, *3 side chain or, on linkers, in order; H or OH if unused. Where a SMILES comes first, the peptide text is derived from it. Bridges are numbered along the chain shown (N, C = ends). [ ]: non-standard residue; d: D form. X1 = O=C(CC1(S[*:2])CCCCC1)[*:1]; Orn = NCCC[C@H](N)C(=O)O

How the values were obtained:
Rattus norvegicus [1] = species on record: Rattus norvegicus; assay: Anti-oxytocic activity on isolated rat uterus in absence of Mg2+. pA2 value is negative logarithm of effective dose (ED); format: functional; details: read-out: pA2 (converted)
Method in brief: (§1)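 Isolated rat uterus, with USP posterior pituitary reference standard as agonist. Antagonism expressed as pA2.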

Rattus norvegicus [2] = species on record: Rattus norvegicus; assay: Anti-oxytocic activity on isolated rat uterus in presence of 0.5 mM of Mg2+. pA2 value is negative logarithm of effective dose (ED); format: functional; details: read-out: pA2 (converted); method in brief: as §1
Rattus norvegicus [3] = species on record: Rattus norvegicus; assay: Antidiuretic activity in rats and pA2 value is negative logarithm of effective dose (ED); format: functional, organism-based; details: Urine, read-out: pA2 (converted)
Method in brief: (§2)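 Antidiuretic assay in rats under ethanol anaesthesia against the USP posterior pituitary reference standard. Standard given 20 min after antagonist, or 10 min for analogues lacking agonism. Each peptide given at a high and a low dose. ED is the dose (nmol/kg) that cuts the response to 2x units of agonist to the response to 1x unit given before antagonist. […] Means ± SE, n assays.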

Rattus norvegicus [4] = assay: Evaluated in vivo for logarithm effective dose (ED); format: functional, organism-based
Rattus norvegicus [5] = assay: In vivo antidiuretic activity in rat measured as dose that reduced the response seen with 2x units of agonist to equal the response seen with 1x unit of agonist administered before antagonist; format: functional, Urine; method in brief: as §2
Rattus norvegicus [6] = assay: In vivo anti-vasopressor activity in phenoxybenzamine-treated rats under urethane anesthesia is measured as effective dose; format: functional
Method in brief: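 Intravenous vasopressor assay in phenoxybenzamine-treated rats under urethane anaesthesia, agonist USP posterior pituitary reference standard. ED is the dose (nmol/kg) that reduces the response to 2x units of agonist to that of 1x unit given before antagonist. […] Means ± SE, number of assays given.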

[7] = Ratio of anti-vasopressor ED50 to antiantidiuretic ED50; format: functional, Urine
Method in brief: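 Ratio of antivasopressor ED to antiantidiuretic ED. Each ED is the dose (nmol/kg) that lowers the response to 2x units of agonist to that of 1x unit before antagonist. Measured in rats: vasopressor assay in phenoxybenzamine-treated, urethane-anaesthetised animals; antidiuretic assay under ethanol anaesthesia.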

Rattus norvegicus [8] = species on record: Rattus norvegicus; assay: Anti-oxytocic activity in rat uterus and effective dose (ED) was reported.; format: functional
Method in brief: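 Rat uterus in situ, with synthetic oxytocin as agonist. ED is the dose (nmol/kg) that lowers the response to 2x units of agonist to that of 1x unit given before antagonist.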

Row | Structure (SMILES) | Kb (Rattus norvegicus [1]) [nM] | Kb (Rattus norvegicus [2]) [nM] | Kb (Rattus norvegicus [3]) [nM] | in vivo pA2 effective dose (as concentration) (Rattus norvegicus [4]) [µM] | ED (Rattus norvegicus [5]) [nmol/kg] | ED (Rattus norvegicus [6]) [nmol/kg] | Ratio [7] | ED (Rattus norvegicus [8]) [nmol/kg]
1 | NCCC[C@@H]1NC(=O)[C@H](Cc2ccccc2)NC(=O)[C@@H](Cc2ccccc2)NC(=O)CC2(CCCCC2)SSC[C@@H](C(=O)N2CCC[C@H]2C(=O)N[C@@H](CCCN=C(N)N)C(=O)NCC(N)=O)NC(=O)[C@H](CC(N)=O)NC1=O ([dF]F[Orn]NCPRG-NH2; linker N-5 via X1) [listing 1 of 2 here] | 18.6 | 20 | 316 | 0.0269 |  |  |  | 
2 | CC[C@@H](C)[C@H]1NC(=O)CC2(CCCCC2)SSC[C@@H](C(=O)N2CCC[C@H]2C(=O)N[C@@H](CCCN=C(N)N)C(=O)NCC(N)=O)NC(=O)[C@H](CC(N)=O)NC(=O)[C@H](CC2CCCCC2)NC(=O)[C@H](Cc2ccccc2)NC1=O [listing 1 of 2 here] |  |  |  |  | 15.6 | 19.1 | 1.2 | 
3 | NCCC[C@@H]1NC(=O)[C@H](Cc2ccccc2)NC(=O)[C@@H](Cc2ccccc2)NC(=O)CC2(CCCCC2)SSC[C@@H](C(=O)N2CCC[C@H]2C(=O)N[C@@H](CCCN=C(N)N)C(=O)NCC(N)=O)NC(=O)[C@H](CC(N)=O)NC1=O ([dF]F[Orn]NCPRG-NH2; linker N-5 via X1) [listing 2 of 2 here] |  |  |  |  | 21.3 | 1.9 | 0.09 | 
4 | CC[C@@H](C)[C@H]1NC(=O)CC2(CCCCC2)SSC[C@@H](C(=O)N2CCC[C@H]2C(=O)N[C@@H](CCCN=C(N)N)C(=O)NCC(N)=O)NC(=O)[C@H](CC(N)=O)NC(=O)[C@H](CC(N)=O)NC(=O)[C@H](Cc2ccccc2)NC1=O [listing 1 of 2 here] | 11.7 | 39.8 | 309 | 0.055 |  |  |  | 
5 | CC[C@@H](C)[C@H]1NC(=O)CC2(CCCCC2)SSC[C@@H](C(=O)N2CCC[C@H]2C(=O)N[C@@H](CCCN=C(N)N)C(=O)NCC(N)=O)NC(=O)[C@H](CC(N)=O)NC(=O)[C@H](CC(C)C)NC(=O)[C@H](Cc2ccccc2)NC1=O [listing 1 of 2 here] | 14.5 | 26.9 | 158 | 0.178 |  |  |  | 
6 | CCC[C@@H]1NC(=O)[C@H](Cc2ccccc2)NC(=O)[C@@H]([C@H](C)CC)NC(=O)CC2(CCCCC2)SSC[C@@H](C(=O)N2CCC[C@H]2C(=O)N[C@@H](CCCN=C(N)N)C(=O)NCC(N)=O)NC(=O)[C@H](CC(N)=O)NC1=O |  |  |  |  | 7 | 8.2 | 1.2 | 22
7 | CC[C@@H](C)[C@H]1NC(=O)CC2(CCCCC2)SSC[C@@H](C(=O)N2CCC[C@H]2C(=O)N[C@@H](CCCN=C(N)N)C(=O)NCC(N)=O)NC(=O)[C@H](CC(N)=O)NC(=O)[C@H](CC(N)=O)NC(=O)[C@H](Cc2ccccc2)NC1=O [listing 2 of 2 here] |  |  |  |  | 25 | 3.9 | 0.16 | 
8 | CC[C@@H](C)[C@H]1NC(=O)CC2(CCCCC2)SSC[C@@H](C(=O)N2CCC[C@H]2C(=O)N[C@@H](CCCN=C(N)N)C(=O)NCC(N)=O)NC(=O)[C@H](CC(N)=O)NC(=O)[C@H](CCCN)NC(=O)[C@H](Cc2ccccc2)NC1=O [listing 1 of 2 here] | 26.9 | 195 | 347 | 0.174 |  |  |  | 
9 | CC[C@@H](C)[C@H]1NC(=O)CC2(CCCCC2)SSC[C@@H](C(=O)N2CCC[C@H]2C(=O)N[C@@H](CCCN=C(N)N)C(=O)NCC(N)=O)NC(=O)[C@H](CC(N)=O)NC(=O)[C@H]([C@@H](C)O)NC(=O)[C@H](Cc2ccccc2)NC1=O |  |  |  |  | 0.88 | 10.5 | 12 | 9.5
10 | CC[C@@H](C)[C@H]1NC(=O)CC2(CCCCC2)SSC[C@@H](C(=O)N2CCC[C@H]2C(=O)N[C@@H](CCCN=C(N)N)C(=O)NCC(N)=O)NC(=O)[C@H](CC(N)=O)NC(=O)[C@H](C)NC(=O)[C@H](Cc2ccccc2)NC1=O |  |  |  |  | 1.7 | 66 | 39 | 57
11 | CC[C@@H](C)[C@H]1NC(=O)CC2(CCCCC2)SSC[C@@H](C(=O)N2CCC[C@H]2C(=O)N[C@@H](CCCN=C(N)N)C(=O)NCC(N)=O)NC(=O)[C@H](CC(N)=O)NC(=O)[C@H]([C@@H](C)CC)NC(=O)[C@H](Cc2ccccc2)NC1=O |  |  |  |  | 0.67 | 26 | 39 | 9.4
12 | CC[C@@H](C)[C@H]1NC(=O)CC2(CCCCC2)SSC[C@@H](C(=O)N2CCC[C@H]2C(=O)N[C@@H](CCCN=C(N)N)C(=O)NCC(N)=O)NC(=O)[C@H](CC(N)=O)NC(=O)[C@H](CC2CCCCC2)NC(=O)[C@H](Cc2ccccc2)NC1=O [listing 2 of 2 here] | 36.3 | 81.3 | 229 | 0.275 |  |  |  | 
13 | NC(=O)CNC(=O)[C@H](CCCN=C(N)N)NC(=O)[C@@H]1CCCN1C(=O)[C@@H]1CSSC2(CCCCC2)CC(=O)N[C@H](Cc2ccccc2)C(=O)N[C@@H](Cc2ccccc2)C(=O)N[C@@H](CO)C(=O)N[C@@H](CC(N)=O)C(=O)N1 |  |  |  |  | 3.9 | 1.6 | 0.41 | 13
14 | CC[C@@H](C)[C@H]1NC(=O)CC2(CCCCC2)SSC[C@@H](C(=O)N2CCC[C@H]2C(=O)N[C@@H](CCCN=C(N)N)C(=O)NCC(N)=O)NC(=O)[C@H](CC(N)=O)NC(=O)[C@H](CO)NC(=O)[C@H](Cc2ccccc2)NC1=O [listing 1 of 2 here] | 52.5 | 151 | 55 | 0.617 |  |  |  | 
15 | CC[C@@H](C)[C@H]1NC(=O)CC2(CCCCC2)SSC[C@@H](C(=O)N2CCC[C@H]2C(=O)N[C@@H](CCCN=C(N)N)C(=O)NCC(N)=O)NC(=O)[C@H](CC(N)=O)NC(=O)[C@H](CCCCN)NC(=O)[C@H](Cc2ccccc2)NC1=O [listing 1 of 2 here] | 79.4 | 251 | 174 |  |  |  |  | 
16 | CC[C@@H](C)[C@H]1NC(=O)CC2(CCCCC2)SSC[C@@H](C(=O)N2CCC[C@H]2C(=O)N[C@@H](CCCN=C(N)N)C(=O)NCC(N)=O)NC(=O)[C@H](CC(N)=O)NC(=O)[C@H](CCCN)NC(=O)[C@H](Cc2ccccc2)NC1=O [listing 2 of 2 here] |  |  |  |  | 49 | 11.9 | 0.24 | 
17 | CC[C@@H](C)[C@H]1NC(=O)CC2(CCCCC2)SSC[C@@H](C(=O)N2CCC[C@H]2C(=O)N[C@@H](CCCN=C(N)N)C(=O)NCC(N)=O)NC(=O)[C@H](CC(N)=O)NC(=O)[C@H](C(C)C)NC(=O)[C@H](Cc2ccccc2)NC1=O |  |  |  |  |  |  | 12 | 
18 | CC[C@@H](C)[C@H]1NC(=O)CC2(CCCCC2)SSC[C@@H](C(=O)N2CCC[C@H]2C(=O)N[C@@H](CCCN=C(N)N)C(=O)NCC(N)=O)NC(=O)[C@H](CC(N)=O)NC(=O)[C@H](CO)NC(=O)[C@H](Cc2ccccc2)NC1=O [listing 2 of 2 here] |  |  |  |  | 4.6 | 45 | 10 | 
19 | CC[C@@H](C)[C@H]1NC(=O)CC2(CCCCC2)SSC[C@@H](C(=O)N2CCC[C@H]2C(=O)N[C@@H](CCCN=C(N)N)C(=O)NCC(N)=O)NC(=O)[C@H](CC(N)=O)NC(=O)[C@H](Cc2ccccc2)NC(=O)[C@H](Cc2ccccc2)NC1=O | 74.1 | 120 |  |  |  |  |  | 
20 | CC[C@@H](C)[C@H]1NC(=O)CC2(CCCCC2)SSC[C@@H](C(=O)N2CCC[C@H]2C(=O)N[C@@H](CCCN=C(N)N)C(=O)NCC(N)=O)NC(=O)[C@H](CC(N)=O)NC(=O)[C@H](CCCCN)NC(=O)[C@H](Cc2ccccc2)NC1=O [listing 2 of 2 here] |  |  |  |  | 11.9 |  |  | 
21 | CC[C@@H](C)[C@H]1NC(=O)CC2(CCCCC2)SSC[C@@H](C(=O)N2CCC[C@H]2C(=O)N[C@@H](CCCN=C(N)N)C(=O)NCC(N)=O)NC(=O)[C@H](CC(N)=O)NC(=O)[C@H](CC(C)C)NC(=O)[C@H](Cc2ccccc2)NC1=O [listing 2 of 2 here] |  |  |  |  | 11 | 12.4 | 1.1 | 
